The list is not random: actives were taken first. Their share in the collection is about 0.98%.
PGC1a acetyl inh – modulators of PGC1a acetylation; U2OS PGC1a acetylation, AlphaScreen anti-acetyl-lysine; with virally co-expressed GCN5 acetyltransferase; AID 651687; inhibition, % at 15.6 µM; actives 0.17% (n = 350,000);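 active = every replicate shows inhibition of at least 40%; inconclusive = mean inhibition at least 40% but some replicate below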;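 note: 0% = neutral control wells and 100% = positive control wells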
ERAP1 HTS inh – ERAP1 (human) enzyme inhibition | Q9NZ08 | recombinant ERAP1, Leu-AMC fluorescence, 60 min | inhibition, % at 10.7 µM | actives 0.15% (n = 340,000);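 active = mean replicate inhibition of at least 30%, or all replicates individually reaching that 30% level; inactive = mean below 30% and not every replicate reaching it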;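 note: 0% = neutral control wells and 100% = L-leucinethiol positive control wells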
Rtt109 Vps75 – inhibitors of Candida albicans Rtt109/Vps75 histone acetyltransferase. inhibition, % at 34.9 µM. Q5AAJ8. actives 0.16% (n = 330,000). purified Rtt109/Vps75, ThioGlo CoA-SH fluorescence, 4 h. AID 540336;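 active = inhibition of at least 50% in every replicate; inconclusive = best replicate reaches 50% inhibition but some replicates fall short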
Target sequence (Q5AAJ8 whole entry, looked up): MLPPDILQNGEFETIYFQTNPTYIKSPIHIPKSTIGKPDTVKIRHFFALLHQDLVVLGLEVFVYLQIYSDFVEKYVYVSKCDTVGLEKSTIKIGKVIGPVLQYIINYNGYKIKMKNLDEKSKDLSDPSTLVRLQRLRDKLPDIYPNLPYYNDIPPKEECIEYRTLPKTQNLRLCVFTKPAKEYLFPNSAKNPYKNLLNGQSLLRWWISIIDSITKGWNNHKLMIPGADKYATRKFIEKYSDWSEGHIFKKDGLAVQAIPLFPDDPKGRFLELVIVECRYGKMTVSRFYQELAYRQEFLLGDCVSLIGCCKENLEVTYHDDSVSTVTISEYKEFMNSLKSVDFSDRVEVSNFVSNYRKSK
S100A4 inh HTS – inhibitors of human S100A4 binding to myosin IIA peptide | P26447 | S100A4/TAMRA-MyoIIA peptide fluorescence polarization | inhibition, % at 10.7 µM | actives 0.14% (n = 360,000) | AID 652163;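 active = mean inhibition of at least 70% across replicates, with every replicate also reaching that level; inconclusive = mean inhibition reaches 70% but some replicates fall short; inactive = mean inhibition below 70%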
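Material: S100A4 monomer (human). Medium: Calcium-containing HEPES buffer, pH 7.2. Probe or stimulus: labelled myosin peptide probe, 5 nM. Compound dosing: one concentration per compound. Timing: polarization read 5 min after assay mix addition, stable 5–60 min. Benchmarks: DMSO as neutral control, TFP as positive control.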
C2C12 statin – suppressors of simvastatin-induced myotoxicity in C2C12 myotubes; ATP luminescence, 48 h; scaled: DMSO 0, geranylgeraniol control 100; rescue of ATP level, % at 7.49 µM; actives 0.78% (n = 330,000); AID 602340;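 active = mean ATP rescue above about 67%, or every replicate alone reaching that limit, limit read from the data, passing the limit was not always enough; inconclusive = no clear call, values can overlap the other calls; inactive = mean under the limit and some replicate under it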;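 note: myotubes were challenged with 10 µM simvastatin during compound exposure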
COX5a expr inh – reduces COX5a expression driven by PGC-1a in C2C12 myotubes | shares compounds with PGC1a acetyl inh | C2C12 myotubes PGC-1a adenovirus, COX5a qPCR | maximal activity, % | 45 tested, under 10 active | AID 743461;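 active = fitted dose curve reaching 40% activity at or below the highest valid dose tested; inconclusive = flat fit between 30% and 70%, or an unusable fit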
AID743468 – change in PGC-1a target gene PDK4 expression, dose response, C2C12 myotubes, RT-qPCR, cherry-pick | shares compounds with PGC1a acetyl inh | 45 tested, under 10 active | PDK4 expression increase, % at 19.5 µM | PGC-1a adenovirus, PDK4 mRNA qPCR;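 active = fitted curve reaching a 40% PDK4 expression rise at or below the top valid tested dose; inconclusive = no clear call, values can overlap the other calls; inactive = the rest, including shifts the wrong way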
Starred values were filed as active, the others as inactive; ? = inconclusive; · = not tested or not shown.

SMILES	PGC1a acetyl inh	ERAP1 HTS inh	Rtt109 Vps75	S100A4 inh HTS	C2C12 statin	COX5a expr inh	AID743468
CO[C@@H]1CN(C)C(=O)c2cc(NS(=O)(=O)c3cn(C)cn3)ccc2OC[C@H](C)N(Cc2cccc(F)c2)C[C@@H]1C	3	1	·	5	10	·	·
Cc1ccc(S(=O)(=O)Nc2ccc3c(c2)CC(=O)N([C@H](C)CO)C[C@@H](C)[C@@H](CN(C)S(=O)(=O)c2cn(C)cn2)O3)cc1	2	-5	·	5	-2	·	·
O=C(C[C@H]1CC[C@@H](NC(=O)c2ccccc2)[C@H](CO)O1)Nc1ccc(-c2ccccc2)cc1	44*	1	·	18	-47	-29	-29
COC(=O)c1cccc(N2C(=O)C(Cl)=C(N3CCOCC3)C2=O)c1	1	·	115*	·	-2	·	·
CO[C@H]1CN(C)C(=O)c2ccc(NS(C)(=O)=O)cc2OC[C@H](C)N(CCC(F)(F)F)C[C@H]1C	0	-2	·	5	0	·	·
Cc1cnc(NC(=O)CN2C(=O)C3CC=CCC3C2=O)s1 (stereo not drawn)	·	·	19	·	·	·	·
O=c1[nH]c(=S)[nH]c2scc(-c3ccc(Br)cc3)c12	16	·	-3	-1	1	·	·
C=C(C)C1CC=C(C)/C(=N/NC(=O)c2ccc(NC(=O)CCC)cc2)C1 (stereo not drawn)	-17	·	-3	·	4	·	·
CC(C)C(=O)Nc1ccc2c(c1)C(=O)N(C)[C@H]1CC[C@H](CC(=O)Nc3ccccc3)O[C@@H]1CO2	-13	1	·	1	6	·	·
CC(C)(C)c1cc(C(c2cccnc2)N2CCN(CCO)CC2)cc(C(C)(C)C)c1O (stereo not drawn)	-49	15	92*	11	-25	·	·
